Test results from ChEMBL document CHEMBL2384986, “Re-evolution of the 2-phenylquinolines: ligand-based design, synthesis, and biological evaluation of a potent new class of Staphylococcus aureus NorA efflux pump inhibitors to combat antimicrobial resistance” (J Med Chem, 2013).
Active and inactive are the calls of the source. No cut-off for these calls is given here.

Experiments:
Staphylococcus aureus [1] = assay: Antibacterial activity against Staphylococcus aureus 1199B overexpressing NorA and grlA A116E mutant assessed as growth inhibition by microdilution method; assay type: functional
Procedure, shortened: (§1)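 Broth microdilution MIC per CLSI guidelines for intrinsic antistaphylococcal activity; highest concentration tested 100 μg/mL. SA-1199 is the norA wild-type parent, SA-1199B overexpresses norA and carries GrlA A116E, and SA-K2378 overexpresses norA from multicopy plasmid pCU1 in the norA-deleted SA-K1902 background.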

[2] = target: Quinolone resistance protein NorA (Staphylococcus aureus, UniProt P0A0J7); assay: Inhibition of NorA in Staphylococcus aureus 1199B harboring grlA A116E mutant assessed as inhibition of ethidium bromide efflux measured for 5 mins by fluorometric analysis
Procedure, shortened: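 Fluorometric EtBr efflux assay in SA-1199B (norA overexpressing, GrlA A116E) over a 5 min time course, compared with no-inhibitor control. Increasing inhibitor concentrations were tested, and IC50 was read by inspection of the dose-response plots. Usually run in duplicate.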

[3] = target: T1, Quinolone resistance protein NorA (Staphylococcus aureus) (UniProt P0A0J7); assay: Inhibition of NorA in Staphylococcus aureus 1199B harboring grlA A116E mutant assessed as inhibition of ethidium bromide efflux at 50 uM measured for 5 mins by fluorometric analysis relative to control
T1 sequence (whole entry): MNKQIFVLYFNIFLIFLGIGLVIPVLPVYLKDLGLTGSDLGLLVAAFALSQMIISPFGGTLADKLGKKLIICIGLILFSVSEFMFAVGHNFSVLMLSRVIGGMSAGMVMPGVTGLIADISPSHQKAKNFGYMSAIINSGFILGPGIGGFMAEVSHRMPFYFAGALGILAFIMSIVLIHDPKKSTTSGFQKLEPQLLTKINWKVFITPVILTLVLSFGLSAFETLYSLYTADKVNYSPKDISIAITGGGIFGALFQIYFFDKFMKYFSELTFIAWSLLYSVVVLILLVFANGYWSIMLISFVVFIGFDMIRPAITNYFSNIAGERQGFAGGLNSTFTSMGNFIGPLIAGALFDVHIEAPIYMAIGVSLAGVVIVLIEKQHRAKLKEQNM
Procedure, shortened: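 EtBr loss from SA-1199B (norA overexpressing, GrlA A116E) measured fluorometrically with inhibitor at 50 μM, compared with no-inhibitor control. Read-out is mean total efflux over a 5 min time course, expressed as percent reduction in efflux. Usually run in duplicate.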

Staphylococcus aureus [4] = assay: Antibacterial activity against Staphylococcus aureus 1199 harboring wild type norA assessed as growth inhibition by microdilution method
Staphylococcus aureus [5] = assay: Antibacterial activity against norA-deficient Staphylococcus aureus K1902 assessed as growth inhibition by microdilution method; assay type: functional
Procedure, shortened: (§2)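 Broth microdilution MIC determination following CLSI guidelines. Strains: wild-type ATCC 25923 and SA-K1902 (norA−). Intrinsic activity was tested up to a top concentration of 100 μg/mL.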

Staphylococcus aureus [6] = assay: Reduction of ciprofloxacin MIC in norA-deficient Staphylococcus aureus K1902 at 0.78 to 100 ug/mL; assay type: functional, organism-based
Procedure, shortened: (§3)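 Ciprofloxacin MIC determined by CLSI broth microdilution, alone and combined with scalar dilutions of freshly prepared test compound; checkerboard combination format. Strains: ATCC 25923 (wild type), SA-1199 (norA wt), SA-1199B (norA overexpressing, GrlA A116E), SA-K2378 (norA on multicopy pCU1) and SA-K1902 (norA-deleted).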

[7] = target: T1, Quinolone resistance protein NorA (Staphylococcus aureus); assay: Inhibition of wild type NorA in Staphylococcus aureus 1199 assessed as reduction of ciprofloxacin MIC at 0.78 to 100 ug/mL; procedure, shortened: as §3
[8] = target: T1, Quinolone resistance protein NorA (Staphylococcus aureus); assay: Inhibition of NorA in Staphylococcus aureus ATCC 25923 assessed as reduction of ciprofloxacin MIC at 0.78 to 100 ug/mL; procedure, shortened: as §3
[9] = target: T1, Quinolone resistance protein NorA (Staphylococcus aureus); assay: Inhibition of NorA in Staphylococcus aureus K2378 assessed as reduction of ciprofloxacin MIC at 0.78 to 100 ug/mL relative to control; procedure, shortened: as §3
Staphylococcus aureus [10] = assay: Antibacterial activity against Staphylococcus aureus K2378 overexpressing norA assessed as growth inhibition by microdilution method; assay type: functional; procedure, shortened: as §1
Staphylococcus aureus [11] = assay: Antibacterial activity against wild type Staphylococcus aureus ATCC 25923 assessed as growth inhibition by microdilution method; assay type: functional; procedure, shortened: as §2
Staphylococcus aureus [12] = assay: Reduction of ethidium bromide MIC in mepA-deficient Staphylococcus aureus K2885 at 0.78 to 100 ug/mL; assay type: functional, organism-based
Procedure, shortened: (§4)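 The strains are norA-deleted S. aureus carrying pALC2073-mepA (K2886) or the empty pALC2073 vector (K2885). Cloned genes are under a xyl/tetO promoter, induced by 0.05 μg/mL tetracycline, which was present in all experiments with these strains. EtBr MICs were determined by CLSI microdilution, with and without test compound.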

Staphylococcus aureus [13] = assay: Inhibition of MepA in Staphylococcus aureus K2886 assessed as reduction of ethidium bromide MIC at 0.78 to 100 ug/mL; procedure, shortened: as §4
[14] = target: T1, Quinolone resistance protein NorA (Staphylococcus aureus); assay: Inhibition of NorA in Staphylococcus aureus 1199B harboring grlA A116E mutant assessed as reduction of ciprofloxacin MIC at 3.13 ug/mL relative to control; procedure, shortened: as §3
Staphylococcus aureus [15] = assay: Inhibition of MepA in Staphylococcus aureus K2886 assessed as reduction of ethidium bromide MIC at 1.56 ug/mL relative to control
Procedure, shortened: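 Ethidium bromide MIC by CLSI microdilution, alone and combined with test compound. Strain SA-K2886 is norA-deleted and carries pALC2073-mepA, with mepA under a xyl/tetO promoter; 0.05 μg/mL tetracycline was included throughout to induce expression.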

| Structure (SMILES) | MIC (Staphylococcus aureus [1]) [µM] | IC50 [2] [µM] | inhibition [3] [%] | MIC (Staphylococcus aureus [4]) [µg/mL] | Activity (Staphylococcus aureus [6]) | inhibition [7] | inhibition [8] | fold change (FC) [9] | also measured |
| --- | --- | --- | --- | --- | --- | --- | --- | --- | --- |
| CCCOc1ccc(-c2cc(OC(C)CN(C)C)c3ccccc3n2)cc1 (racemic) | > 200 | 13.3 | 86.2 | – | – | – | – | – | – |
| CCCOc1ccc(-c2cc(OCCn3cccc3)c3ccccc3n2)cc1 | – | – | 4.1 | – | – | – | – | – | – |
| COC(=O)[C@H]1[C@H]2C[C@@H]3c4[nH]c5cc(OC)ccc5c4CCN3C[C@H]2C[C@@H](OC(=O)c2cc(OC)c(OC)c(OC)c2)[C@@H]1OC [RESERPINE] | > 150 | 9.2 | – | > 100 | inactive | inactive | inactive | 4 | MIC (Staphylococcus aureus [5]): > 100 µg/mL; MIC (Staphylococcus aureus [10]): > 100 µg/mL; MIC (Staphylococcus aureus [11]): > 100 µg/mL |
| Fc1ccc([C@H]2CCNC[C@@H]2COc2ccc3c(c2)OCO3)cc1 | – | – | 85 | – | – | – | – | – | – |
| CCCOc1ccc(-c2cc(OCC(C)N(C)C)c3ccccc3n2)cc1.Cl (configuration not stated) | > 200 | 7.5 | 90.4 | > 100 | inactive | inactive | inactive | 4 | – |
| CCCOc1ccc(-c2cc(OCCC(C)C)c3ccccc3n2)cc1 | – | – | 33.2 | – | – | – | – | – | – |
| CCCOc1ccc(-c2cc(OCCN(C(C)C)C(C)C)c3ccccc3n2)cc1 | > 200 | 8.3 | 88.2 | > 100 | inactive | inactive | inactive | 4 | MIC (Staphylococcus aureus [5]): 100 µg/mL; Activity (Staphylococcus aureus [12]): inactive; inhibition (Staphylococcus aureus [13]): Active; MIC (Staphylococcus aureus [10]): > 100 µg/mL; MIC (Staphylococcus aureus [11]): > 100 µg/mL |
| CCCOc1ccc(-c2cc(OCCN3CCSCC3)c3ccccc3n2)cc1 | – | – | 57.7 | – | – | – | – | – | – |
| CCCOc1ccc(-c2cc(OCCN)c3ccccc3n2)cc1 | > 310 | 9.3 | 96.1 | – | – | – | – | – | – |
| CCCOc1ccc(-c2cc(OCc3ccccn3)c3ccccc3n2)cc1 | – | – | 19.6 | – | – | – | – | – | – |
| CCCOc1ccc(-c2cc(OCCN3CCCC3)c3ccccc3n2)cc1 | > 200 | 9.3 | 94.2 | – | – | – | – | – | – |
| CCCOc1ccc(-c2cc(OCCN3CCOCC3)c3ccccc3n2)cc1 | > 200 | 10.7 | 86.9 | – | – | – | – | – | – |
| CCCOc1ccc(-c2cc(OCCN3CCc4ccccc4C3)c3ccccc3n2)cc1 | – | – | 67.9 | – | – | – | – | – | – |
| CCCOc1ccc(-c2cc(OCCN3CCN(Cc4ccccc4)CC3)c3ccccc3n2)cc1 | > 200 | 3.8 | 81.2 | > 100 | inactive | inactive | inactive | 4 | MIC (Staphylococcus aureus [5]): > 100 µg/mL; Activity (Staphylococcus aureus [12]): inactive; inhibition (Staphylococcus aureus [13]): Active; MIC (Staphylococcus aureus [10]): > 100 µg/mL; MIC (Staphylococcus aureus [11]): > 100 µg/mL |
| CCCOc1ccc(-c2cc(OCCN3CCNCC3)c3ccccc3n2)cc1 | > 200 | 8.3 | 93.4 | > 100 | inactive | inactive | inactive | 4 | MIC (Staphylococcus aureus [5]): 25 µg/mL; fold change (FC) [14]: 16; Activity (Staphylococcus aureus [12]): inactive; inhibition (Staphylococcus aureus [13]): Active; MIC (Staphylococcus aureus [10]): 50 µg/mL; fold change (FC) (Staphylococcus aureus [15]): 16; MIC (Staphylococcus aureus [11]): > 100 µg/mL |
